According to ChEMBL document CHEMBL3822410, “Novel substituted isoxazole FXR agonists with cyclopropyl, hydroxycyclobutyl and hydroxyazetidinyl linkers: Understanding and improving key determinants of pharmacological properties” (Bioorg Med Chem Lett, 2016):
≈ marks a conversion by molar mass, not a printed value. Calls of active or inactive are those of the source. No cut-off for these calls is given here.

Columns and labels:
[1] = target: T1, Bile acid receptor (Homo sapiens) (UniProt Q96RI1); test: Agonist activity at GST-tagged FXR LBD (187 to 472 residues) (unknown origin) assessed as FXR interaction with b-CPSSHSSLTERHKILHRLLQEGSPS-COOH by FRET assay relative to GW4064
T1 sequence (whole entry): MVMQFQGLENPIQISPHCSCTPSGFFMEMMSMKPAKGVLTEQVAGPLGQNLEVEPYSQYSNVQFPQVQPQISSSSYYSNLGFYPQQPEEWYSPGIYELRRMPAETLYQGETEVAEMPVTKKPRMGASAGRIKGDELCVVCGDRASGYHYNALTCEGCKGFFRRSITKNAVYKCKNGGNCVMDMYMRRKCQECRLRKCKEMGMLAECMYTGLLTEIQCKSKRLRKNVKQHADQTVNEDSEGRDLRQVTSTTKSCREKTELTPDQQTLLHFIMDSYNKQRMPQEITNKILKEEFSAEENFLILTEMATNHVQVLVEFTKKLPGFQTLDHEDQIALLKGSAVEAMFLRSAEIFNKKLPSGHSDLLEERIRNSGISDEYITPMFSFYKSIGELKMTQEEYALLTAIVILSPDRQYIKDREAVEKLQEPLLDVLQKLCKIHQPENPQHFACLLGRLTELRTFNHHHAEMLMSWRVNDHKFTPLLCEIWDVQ

[2] = target: T2, Bile acid receptor (Homo sapiens, UniProt Q96RI1); test: Agonist activity at GST-tagged FXR LBD (187 to 472 residues) (unknown origin) assessed as FXR interaction with b-CPSSHSSLTERHKILHRLLQEGSPS-COOH by FRET assay
T2 sequence (Q96RI1 whole entry): T1 sequence (whole entry)

[3] = target: T1, Bile acid receptor (Homo sapiens); test: Agonist activity at C-terminal Gal4-tagged human FXR (187 to 472 residues) expressed in HEK-293 cells co-expressing pFRluc by mammalian one hybrid assay relative to GW4064; format: cell-based; conditions: HEK293
Summary of the method: (§1)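 Transient transfection of HEK293 cells with Gal4 DBD–human FXR LBD (187–472) chimera under CMV promoter plus pFRluc Gal4-driven firefly luciferase reporter. Cells treated with serial compound dilutions. EC50 from at least three experiments; efficacy is extrapolated maximum signal of the dose-response, GW4064 set to 100%.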

[4] = target: T2, Bile acid receptor; test: Agonist activity at C-terminal Gal4-tagged human FXR (187 to 472 residues) expressed in HEK-293 cells co-expressing pFRluc by mammalian one hybrid assay; format: cell-based, HEK293; summary of the method: as §1
[5] = Aqueous solubility of the compound; format: physicochemical; conditions: buffer
[6] = Cmax in C57BL/6J mouse at 5 mg/kg, po and 1 mg/kg, iv; format: ADME, organism-based; conditions: in vivo
Summary of the method: (§2)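 Mice dosed 5 mg/kg orally and 1 mg/kg intravenously; bioavailability from both arms, all other parameters (AUC, Cmax, T1/2, Cl/F, Vd/F) calculated from the oral arm.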

[7] = Oral bioavailability in C57BL/6J mouse at 5 mg/kg; format: ADME, organism-based; conditions: in vivo; summary of the method: as §2
[8] = Half life in C57BL/6J mouse at 5 mg/kg, po and 1 mg/kg, iv; format: ADME, organism-based; conditions: in vivo; summary of the method: as §2
[9] = Apparent oral volume of distribution in C57BL/6J mouse at 5 mg/kg; format: ADME, organism-based; conditions: in vivo; summary of the method: as §2
[10] = Apparent oral clearance in C57BL/6J mouse at 5 mg/kg; format: ADME, organism-based; conditions: in vivo; summary of the method: as §2
[11] = Permeability of the compound assessed as compound influx measured after 16 hrs by PAMPA assay; format: ADME
Summary of the method: (§3)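 PAMPA, 16 h at rt. Flux = [C_acceptor/(C_donor + C_acceptor)] × 100 × 2. Membrane enrichment = C_membrane × 2/(C_acceptor + C_donor), membrane phase extracted into a volume equal to the acceptor or donor compartment.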

[12] = Permeability of the compound assessed as compound enrichment in membrane compartment measured after 16 hrs by PAMPA assay relative to control; format: ADME; summary of the method: as §3
[13] = tested on: Mus musculus; test: Reduction in total cholesterol level in high fat diet enriched with cholesterol fed C57BL/6J mouse plasma at 10 mg/kg, po through gavage for 10 days measured after 4 hrs of final dosage relative to vehicle treated-control; format: functional, organism-based
Summary of the method: (§4)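 C57BL/6J mice pre-fed and kept on high fat diet (60% kcal fat) with 1% (w/w) cholesterol; 10 mg/kg by oral gavage for 10 days. Plasma total cholesterol and triglycerides taken at sacrifice 4 h after final dose, expressed as % change versus vehicle group.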

[14] = AUC in C57BL/6J mouse at 5 mg/kg, po and 1 mg/kg, iv; format: ADME, organism-based; conditions: in vivo; summary of the method: as §2
[15] = tested on: Mus musculus; test: Reduction in total triglyceride level in high fat diet enriched with cholesterol fed C57BL/6J mouse plasma at 10 mg/kg, po through gavage for 10 days measured after 4 hrs of final dosage relative to vehicle treated-control; format: functional, organism-based; summary of the method: as §4

Efficacy [1] [%] | EC50 [2] [nM] | Efficacy [3] [%] | EC50 [4] [nM] | solubility [5] [µM] | Cmax [6] [ng/mL] | bioavailability [7] [%] | half-life [8] [min] | Vd/F [9] [L/kg] | CL/F [10] [mL/min/kg] | permeability [11] [%] | fold change (FC) [12] | AUC [14] [ng·h/mL] | Structure (SMILES) | Activity [13] | Activity [15]
93 | 79 | 75 | 102 |  |  |  |  |  |  |  |  |  | CO[C@]1(c2ccc(OCc3c(-c4c(Cl)cccc4Cl)noc3C3CC3)cc2Cl)C[C@H](c2cccc(C(=O)O)c2)C1 |  | 
94 | 277 | 89 | 220 |  |  |  |  |  |  |  |  |  | CCO[C@]1(c2ccc(OCc3c(-c4c(Cl)cccc4Cl)noc3C3CC3)cc2Cl)C[C@H](c2cccc(C(=O)O)c2)C1 |  | 
101 | 219 | 88 | 90 |  |  |  |  |  |  |  |  |  | O=C(O)c1cccc([C@H]2C[C@@H]2c2ccc(OCc3c(-c4c(Cl)cccc4Cl)noc3C3CC3)cc2Cl)c1 |  | 
99 | 80 | 89 | 47 |  |  |  |  |  |  |  |  |  | O=C(O)c1ccc([C@@H]2C[C@H]2c2ccc(OCc3c(-c4c(Cl)cccc4Cl)noc3C3CC3)cc2Cl)cc1 |  | 
100 | 1090 | 71 | 186 |  |  |  |  |  |  |  |  |  | O=C(O)c1ccc([C@H]2C[C@@H]2c2ccc(OCc3c(-c4c(Cl)cccc4Cl)noc3C3CC3)cc2Cl)cc1 [PX-102] |  | 
103 | 10 | 73 | 14 | 165 (≈ 91.7 µg/mL) |  |  |  |  |  |  |  |  | O=C(O)c1cncc(C2CC2c2ccc(OCc3c(-c4c(Cl)cccc4Cl)noc3C3CC3)cc2Cl)c1 (stereo not given) |  | 
100 | 150 | 58 | 209 |  |  |  |  |  |  |  |  |  | O=C(O)CNC(=O)c1ccc(C2CC2c2ccc(OCc3c(-c4c(Cl)cccc4Cl)noc3C3CC3)cc2Cl)cc1 (racemic) |  | 
100 | 29 | 79 | 25 |  | 9800 | 49 | 36 | 0.3 | 4.7 | 24 | 27 | 8600 | O=C(O)c1cccc([C@H]2C[C@](O)(c3ccc(OCc4c(-c5c(Cl)cccc5Cl)noc4C4CC4)cc3Cl)C2)c1 | Active | Active
102 | 32 | 87 | 34 | 20 (≈ 11.1 µg/mL) | 1060 | 53 | 60 | 4.7 | 55 | 17 | 33 | 800 | O=C(O)c1cccc(C2CC2c2ccc(OCc3c(-c4c(Cl)cccc4Cl)noc3C3CC3)cc2Cl)c1 (racemic) |  | 
101 | 4 | 79 | 4 |  |  |  |  |  |  |  |  |  | CC(C)n1nc(C(=O)O)cc1[C@@H]1C[C@H]1c1ccc(OCc2c(-c3c(Cl)cccc3Cl)noc2C2CC2)cc1Cl |  | 
94 | 48 | 81 | 44 |  |  |  |  |  |  |  |  |  | CS(=O)(=O)NC(=O)c1ccc([C@@H]2C[C@H]2c2ccc(OCc3c(-c4c(Cl)cccc4Cl)noc3C3CC3)cc2Cl)cc1 |  | 
100 | 24 | 89 | 15 |  |  |  |  |  |  | 0 | 319 |  | O=C(O)c1cccc([C@H]2C[C@H](c3ccc(OCc4c(-c5c(Cl)cccc5Cl)noc4C4CC4)cc3Cl)C2)c1 |  | 
97 | 373 | 68 | 377 |  |  |  |  |  |  |  |  |  | O=C(O)c1cccc([C@H]2C[C@](OCCO)(c3ccc(OCc4c(-c5c(Cl)cccc5Cl)noc4C4CC4)cc3Cl)C2)c1 |  | 
99 | 19 | 82 | 50 |  |  |  |  |  |  |  |  |  | Cn1nc(C(=O)O)c2ccc([C@H]3C[C@](O)(c4ccc(OCc5c(-c6c(Cl)cccc6Cl)noc5C5CC5)cc4Cl)C3)cc21 |  | 
102 | 7 | 81 | 6 | 158 (≈ 92.7 µg/mL) | 160 | 11 | 48 | 5.5 | 83 | 29 | 22 | 110 | CC(C)n1nc(C(=O)O)cc1C1CC1c1ccc(OCc2c(-c3c(Cl)cccc3Cl)noc2C2CC2)cc1Cl (racemic) | Active | Active
100 | 18 | 98 | 29 |  |  |  |  |  |  |  |  |  | O=C(O)c1cccc([C@@H]2C[C@H]2c2ccc(OCc3c(-c4c(Cl)cccc4Cl)noc3C3CC3)cc2Cl)c1 | inactive | inactive
100 | 131 | 85 | 76 |  | 280 | 44 | 30 | 3.6 | 85 | 14 | 30 | 430 | O=C(O)c1ccc(C2CC2c2ccc(OCc3c(-c4c(Cl)cccc4Cl)noc3C3CC3)cc2Cl)cc1 (racemic) | Active | Active
101 | 66 | 68 | 57 |  |  |  |  |  |  |  |  |  | O=C(O)c1ccc(C2CC2c2ccc(OCc3c(-c4c(Cl)cccc4Cl)noc3C3CC3)cc2Cl)cn1 (stereo not given) |  | 
99 | 77 | 88 | 92 |  |  |  |  |  |  |  |  |  | O=C(O)c1cccc([C@H]2C[C@@H](c3ccc(OCc4c(-c5c(Cl)cccc5Cl)noc4C4CC4)cc3Cl)C2)c1 |  | 
105 | 24 | 71 | 63 | 192 (≈ 112 µg/mL) | 96 | 41 | 66 | 3.9 | 190 | 21 | 9 | 180 | O=C(O)c1ccc([C@H]2C[C@](O)(c3ccc(OCc4c(-c5c(Cl)cccc5Cl)noc4C4CC4)cc3Cl)C2)cc1 |  | 
101 | 131 | 79 | 111 |  |  |  |  |  |  |  |  |  | Clc1cc(OCc2c(-c3c(Cl)cccc3Cl)noc2C2CC2)ccc1C1CC1c1ccc(-c2nnn[nH]2)nc1 (stereo not given) |  | 
100 | 90 | 88 | 44 |  |  |  |  |  |  |  |  |  | CS(=O)(=O)NC(=O)c1ccc(C2CC2c2ccc(OCc3c(-c4c(Cl)cccc4Cl)noc3C3CC3)cc2Cl)cc1 (racemic) |  | 
97 | 54 | 94 |  |  |  |  |  |  |  | 27 | 40 |  | O=C(O)c1cccc(N2CC(O)(c3ccc(OCc4c(-c5c(Cl)cccc5Cl)noc4C4CC4)cc3Cl)C2)c1 |  | 
98 | 76 | 34 | 1370 |  |  |  |  |  |  |  |  |  | O=C(NCCS(=O)(=O)O)c1ccc(C2CC2c2ccc(OCc3c(-c4c(Cl)cccc4Cl)noc3C3CC3)cc2Cl)cc1 (racemic) |  | 
104 | 13 | 84 | 14 |  |  |  |  |  |  |  |  |  | Cn1nc(C(=O)O)c2ccc(C3CC3c3ccc(OCc4c(-c5c(Cl)cccc5Cl)noc4C4CC4)cc3Cl)cc21 (racemic) |  | 
